Data as given in ChEMBL document CHEMBL4354871, “Discovery of Selective Small Molecule Degraders of BRAF-V600E” (J Med Chem, 2020).
pIC50, pKd: −log10 of the molar value. Active and inactive are the calls of the source. The calls are words filed in the database; no cut-off is given here.

Assays:
[1] = biological target: Serine/threonine-protein kinase B-raf (Homo sapiens, UniProt P15056, V600E); test: Binding affinity to DNA-tagged BRAF (unknown origin) V600E mutant by KINOMEscan assay
[2] = biological target: T1, Serine/threonine-protein kinase B-raf (Homo sapiens, UniProt P15056); test: Binding affinity to DNA-tagged BRAF (unknown origin) by KINOMEscan assay
[3] = tested on: Protein cereblon/Serine/threonine-protein kinase B-raf (Homo sapiens), P15056+Q96SW2 [V600E]; test: Protac activity at CRBN/BRAF V600E mutant in human A375 cells assessed as induction of BRAF V600E mutant degradation at 1 to 1000 nM incubated for 16 hrs by immunoblotting; format: cell-based
How it was run: (§1)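 A375 cells (BRAF-V600E, DMEM with 10% FBS, 37 °C, 5% CO2) were exposed to DMSO or a serial dilution of degrader for 16 h. Cells were lysed in cold RIPA with protease and phosphatase inhibitors, protein was measured by BCA, and samples were run on SDS-PAGE. Blots were probed for BRAF, p-ERK1/2 and α-tubulin, detected by ECL, and bands were quantitated.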

A-375 [4] = test: Cytotoxicity in human A375 cells assessed as reduction in cell viability by Cell-titer-Lumi assay; format: functional, cell-based
How it was run: (§2)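 Cells grown in DMEM with 10% FBS at 37 °C, 5% CO2. Seeded at 2000 cells/well, then treated across a 12-point serial dilution. Viability read after three days by CellTiter-Lumi luminescence. IC50 obtained by nonlinear least-squares regression of dose-response curves. Lines STR-authenticated and mycoplasma-free.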

HT-29 = test: Cytotoxicity in human HT-29 cells assessed as reduction in cell viability by Cell-titer-Lumi assay; format: functional, cell-based; how it was run: as §2
HaCaT = test: Cytotoxicity in human HaCaT cells assessed as reduction in cell viability at 10 nM to 10 uM by Cell-titer-Lumi assay; format: cell-based; how it was run: as §2
WI-38 = test: Cytotoxicity in human WI38 cells assessed as reduction in cell viability at 10 nM to 10 uM by Cell-titer-Lumi assay; format: cell-based; conditions: wi-38, 10 nM to 10 uM; how it was run: as §2
IMR-90 = test: Cytotoxicity in human IMR90 cells assessed as reduction in cell viability at 10 nM to 10 uM by Cell-titer-Lumi assay; format: cell-based; conditions: imr-90, 10 nM to 10 uM; how it was run: as §2
[5] = tested on: Serine/threonine-protein kinase B-raf (Homo sapiens), P15056 [V600E]; test: Potency index, ratio of Kd for vemurafenib to Kd of test compound for binding affinity to DNA-tagged BRAF (unknown origin) V600E mutant by KINOMEscan assay
[6] = biological target: T1, Serine/threonine-protein kinase B-raf; test: Potency index, ratio of Kd for vemurafenib to Kd of test compound for binding affinity to DNA-tagged BRAF (unknown origin) by KINOMEscan assay
[7] = tested on: Protein cereblon/Serine/threonine-protein kinase B-raf (Homo sapiens), P15056+Q96SW2 [V600E]; test: Protac activity at CRBN/BRAF V600E mutant in human A375 cells assessed as reduction in BRAF V600E mutant-mediated ERK phosphorylation at 1 to 1000 nM incubated for 16 hrs by immunoblotting; format: cell-based; how it was run: as §1
[8] = biological target: T2, Protein cereblon/Serine/threonine-protein kinase B-raf (Homo sapiens) (UniProt P15056+Q96SW2); test: Protac activity at CRBN/BRAF in human A549 cells assessed as induction of BRAF degradation at 1 to 1000 nM incubated for 16 hrs by immunoblotting; format: cell-based
How it was run: (§3)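 A549 cells carrying wild-type BRAF (DMEM, 10% FBS) were treated with DMSO or a 3-fold serial dilution of compound for 16 h. BRAF was read by immunoblotting: RIPA lysis, BCA protein assay, SDS-PAGE, anti-BRAF antibody with α-tubulin as loading control, ECL detection and densitometric quantitation.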

[9] = tested on: Protein cereblon/Serine/threonine-protein kinase B-raf (Homo sapiens), P15056+Q96SW2 [V600E]; test: Protac activity at CRBN/BRAF V600E mutant kinase domain (unknown origin) expressed in human A375 cells assessed as induction of BRAF V600E mutant degradation at 1 to 1000 nM incubated for 16 hrs by immunoblotting; format: cell-based
How it was run: (§4)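 A375 lines stably expressing the BRAF-V600E or wild-type BRAF kinase domain were made by lentiviral transduction and kept in 1 µg/mL puromycin. They were treated with DMSO or a 3-fold serial dilution of compound for 16 h. Kinase-domain levels were read by immunoblotting of RIPA lysates with ECL and band quantitation.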

[10] = biological target: T2, Protein cereblon/Serine/threonine-protein kinase B-raf (Homo sapiens); test: Protac activity at CRBN/BRAF kinase domain (unknown origin) expressed in human A375 cells assessed as induction of BRAF degradation at 1 to 1000 nM incubated for 16 hrs by immunoblotting; format: cell-based; how it was run: as §4
A-375 [11] = test: Inhibition of colony formation in human A375 cells at 40 to 1000 nM incubated for 7 days by crystal violet staining based assay; format: functional, cell-based
How it was run: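 A375 plated at 200 cells/well, dosed the following day with DMSO or compound. After seven days, cells fixed and stained with 0.5% crystal violet, and colonies counted. Data as mean ± SD; Student's t-test against corresponding control groups.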

[12] = tested on: Protein cereblon/Serine/threonine-protein kinase B-raf (Homo sapiens), P15056+Q96SW2 [V600E]; test: Protac activity at CRBN/BRAF V600E mutant in human A375 cells assessed as induction of BRAF V600E mutant degradation at 500 nM incubated for 6 hrs after 1 hr pre-treatment with 10 uM pomalidomide by immunoblotting
[13] = tested on: Protein cereblon/Serine/threonine-protein kinase B-raf (Homo sapiens), P15056+Q96SW2 [V600E]; test: Protac activity at CRBN/BRAF V600E mutant in human A375 cells assessed as induction of BRAF V600E mutant degradation at 500 nM incubated for 6 hrs after 1 hr pre-treatment with 20 uM proteasome inhibitor MG132 by immunoblotting
[14] = tested on: Protein cereblon/Serine/threonine-protein kinase B-raf (Homo sapiens), P15056+Q96SW2 [V600E]; test: Protac activity at CRBN/BRAF V600E mutant in human A375 cells assessed as induction of BRAF V600E mutant degradation at 500 nM incubated for 6 hrs after 1 hr pre-treatment with 200 nM proteasome inhibitor bortezomib by immunoblotting
[15] = tested on: Protein cereblon/Serine/threonine-protein kinase B-raf (Homo sapiens), P15056+Q96SW2 [V600E]; test: Protac activity at CRBN/BRAF V600E mutant in human A375 cells assessed as induction of BRAF V600E mutant degradation at 500 nM incubated for 6 hrs after 1 hr pre-treatment with 1 uM NEDD8-activating enzyme inhibitor […] by immunoblotting
[16] = tested on: Protein cereblon/Serine/threonine-protein kinase B-raf (Homo sapiens), P15056+Q96SW2 [V600E]; test: Protac activity at CRBN/BRAF V600E mutant in human A375 cells assessed as reduction in BRAF V600E mutant-mediated ERK phosphorylation at 1 to 1000 nM incubated for 2 hrs by immunoblotting; format: cell-based
[17] = biological target: T2, Protein cereblon/Serine/threonine-protein kinase B-raf (Homo sapiens); test: Protac activity at CRBN/BRAF in human A549 cells assessed as induction of BRAF degradation at 15 to 1000 nM incubated for 16 hrs by immunoblotting; format: cell-based; how it was run: as §3

T1 sequence (P15056 whole entry): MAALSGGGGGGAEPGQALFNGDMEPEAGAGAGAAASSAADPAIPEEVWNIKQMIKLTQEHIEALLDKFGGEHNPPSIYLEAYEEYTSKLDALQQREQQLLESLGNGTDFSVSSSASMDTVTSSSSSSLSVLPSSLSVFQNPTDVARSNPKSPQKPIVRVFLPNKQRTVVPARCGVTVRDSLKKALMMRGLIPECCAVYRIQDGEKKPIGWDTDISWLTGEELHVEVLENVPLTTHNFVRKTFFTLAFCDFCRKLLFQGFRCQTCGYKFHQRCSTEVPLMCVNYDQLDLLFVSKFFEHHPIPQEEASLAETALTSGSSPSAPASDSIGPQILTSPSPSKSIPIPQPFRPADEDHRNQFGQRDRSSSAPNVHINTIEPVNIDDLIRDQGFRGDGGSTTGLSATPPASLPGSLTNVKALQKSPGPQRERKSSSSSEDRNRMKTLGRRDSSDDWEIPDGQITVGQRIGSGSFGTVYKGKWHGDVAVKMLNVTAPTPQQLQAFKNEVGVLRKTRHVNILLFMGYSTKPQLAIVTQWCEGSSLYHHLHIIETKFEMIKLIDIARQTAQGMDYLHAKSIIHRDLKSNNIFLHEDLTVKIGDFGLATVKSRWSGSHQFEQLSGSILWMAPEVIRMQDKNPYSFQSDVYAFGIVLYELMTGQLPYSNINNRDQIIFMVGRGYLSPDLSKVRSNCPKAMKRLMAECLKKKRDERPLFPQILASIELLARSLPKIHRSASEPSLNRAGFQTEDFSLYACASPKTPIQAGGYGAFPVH
T2 sequence (P15056 whole entry, looked up): as the sequence (P15056 whole entry) above
T2 sequence (Q96SW2 whole entry, looked up): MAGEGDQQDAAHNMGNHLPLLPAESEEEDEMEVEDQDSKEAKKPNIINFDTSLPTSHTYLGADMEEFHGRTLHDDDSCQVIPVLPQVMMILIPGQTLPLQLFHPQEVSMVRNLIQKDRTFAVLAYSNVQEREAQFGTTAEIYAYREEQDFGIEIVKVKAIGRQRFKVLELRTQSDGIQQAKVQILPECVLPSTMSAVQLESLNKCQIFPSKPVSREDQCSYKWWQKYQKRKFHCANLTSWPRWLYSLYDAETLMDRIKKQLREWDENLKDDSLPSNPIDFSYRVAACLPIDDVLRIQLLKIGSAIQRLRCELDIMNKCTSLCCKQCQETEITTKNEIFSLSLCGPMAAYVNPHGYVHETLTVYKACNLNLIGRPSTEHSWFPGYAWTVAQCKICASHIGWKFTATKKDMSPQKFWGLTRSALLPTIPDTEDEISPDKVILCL
Sequence of Serine/threonine-protein kinase B-raf (Homo sapiens, UniProt P15056, V600E) (P15056 2-766 V600E limits assumed): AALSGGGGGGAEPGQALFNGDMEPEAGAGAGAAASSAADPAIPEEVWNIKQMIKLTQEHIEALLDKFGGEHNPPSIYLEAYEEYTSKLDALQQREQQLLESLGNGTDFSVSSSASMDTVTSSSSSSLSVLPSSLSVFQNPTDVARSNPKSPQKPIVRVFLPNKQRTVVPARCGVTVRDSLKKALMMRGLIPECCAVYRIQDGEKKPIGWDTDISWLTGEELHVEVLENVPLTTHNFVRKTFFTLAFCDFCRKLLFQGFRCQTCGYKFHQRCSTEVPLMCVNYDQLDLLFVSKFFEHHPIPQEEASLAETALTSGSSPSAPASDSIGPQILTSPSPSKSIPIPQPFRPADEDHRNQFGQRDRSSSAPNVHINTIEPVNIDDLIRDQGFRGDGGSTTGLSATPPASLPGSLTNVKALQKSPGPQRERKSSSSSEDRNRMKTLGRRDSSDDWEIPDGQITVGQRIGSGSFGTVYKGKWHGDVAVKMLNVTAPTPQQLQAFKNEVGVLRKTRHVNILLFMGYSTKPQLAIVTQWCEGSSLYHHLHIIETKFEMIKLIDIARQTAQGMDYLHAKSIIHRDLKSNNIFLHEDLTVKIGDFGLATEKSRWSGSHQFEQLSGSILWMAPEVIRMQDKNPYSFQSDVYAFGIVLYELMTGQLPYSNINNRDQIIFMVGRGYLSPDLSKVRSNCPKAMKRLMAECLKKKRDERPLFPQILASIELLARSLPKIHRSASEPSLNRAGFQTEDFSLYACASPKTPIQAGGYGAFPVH
Sequence of Serine/threonine-protein kinase B-raf (Homo sapiens), P15056 [V600E] (P15056 whole entry V600E): as the sequence (P15056 whole entry) above, with V600E counted along it

## CCCS(=O)(=O)Nc1ccc(F)c(-n2cc(-c3cncnc3)c3nc(N(C)C4CCN(C(=O)CCOCCOCCOCCNc5cccc6c5C(=O)N(C5CCC(=O)N(C)C5=O)C6=O)CC4)ccc32)c1F (centres undefined)
[1]
  pKd: 8.57
[2]
  pKd: 8.59
[3]
  Activity: inactive
A-375 [4]
  pIC50: 6.72
HT-29
  pIC50: 6.46
HaCaT
  Activity: Non-Toxic
WI-38
  Activity: Non-Toxic
IMR-90
  Activity: Non-Toxic

## CCCS(=O)(=O)Nc1ccc(F)c(C(=O)c2c[nH]c3ncc(-c4ccc(CNC(=O)CCCCNc5ccc6c(c5)C(=O)N(C5CCC(=O)NC5=O)C6=O)cc4)cc23)c1F (centres undefined)
[1]
  pKd: 7.84
[2]
  pKd: 8.02
[5]
  Ratio: 4 to 5
[6]
  Ratio: 4 to 5
[3]
  Activity: Dose-dependent effect
[7]
  Activity: Dose-dependent effect
[8]
  Activity: inactive
[9]
  Activity: Active
[10]
  Activity: inactive
A-375 [11]
  inhibition: Active
A-375 [4]
  pIC50: 6.30
HT-29
  pIC50: 6.91
HaCaT
  Activity: Non-Toxic
WI-38
  Activity: Non-Toxic
IMR-90
  Activity: Non-Toxic
[12]
  Activity: inactive
[13]
  Activity: inactive
[14]
  Activity: inactive
[15]
  Activity: inactive

## CCCS(=O)(=O)Nc1ccc(F)c(-n2cc(-c3cncnc3)c3nc(N(C)C4CCN(CC)CC4)ccc32)c1F [XP-102]
[1]
  pKd: 9.48
[2]
  pKd: 9.43
A-375 [4]
  pIC50: 8.20
HT-29
  pIC50: 8.77

## CCCS(=O)(=O)Nc1ccc(F)c(C(=O)c2c[nH]c3ncc(-c4ccc(CNC(=O)CCCCNc5ccc6c(c5)C(=O)N(C5CCC(=O)N(C)C5=O)C6=O)cc4)cc23)c1F (centres undefined)
[1]
  pKd: 8.14
[2]
  pKd: 8.29
[3]
  Activity: inactive
A-375 [4]
  pIC50: 6.31
HT-29
  pIC50: 6.34
HaCaT
  Activity: Non-Toxic
WI-38
  Activity: Non-Toxic
IMR-90
  Activity: Non-Toxic

## CCCS(=O)(=O)Nc1ccc(F)c(C(=O)c2c[nH]c3ncc(-c4ccc(Cl)cc4)cc23)c1F [VEMURAFENIB]
A-375 [4]
  pIC50: 6.94
HT-29
  pIC50: 6.79

## CCCS(=O)(=O)Nc1ccc(F)c(-n2cc(-c3cncnc3)c3nc(N(C)C4CCN(C(=O)CCOCCOCCOCCNc5cccc6c5C(=O)N(C5CCC(=O)NC5=O)C6=O)CC4)ccc32)c1F (centres undefined)
[1]
  pKd: 8.70
[2]
  pKd: 8.62
[3]
  Activity: Dose-dependent effect
[7]
  Activity: Dose-dependent effect
[16]
  Activity: Active
[17]
  Activity: inactive
[9]
  Activity: Active
[10]
  Activity: inactive
A-375 [11]
  inhibition: Active
A-375 [4]
  pIC50: 7.33
HT-29
  pIC50: 7.29
HaCaT
  Activity: Non-Toxic
WI-38
  Activity: Non-Toxic
IMR-90
  Activity: Non-Toxic
[12]
  Activity: inactive
[13]
  Activity: inactive
[14]
  Activity: inactive
[15]
  Activity: inactive
